RBBP9 inh: human RBBP9 hydrolase inhibition | O75884 | recombinant RBBP9, FP-Rh probe fluorescence polarization | 220,000 compounds, 0.2% hits | inhibition, % at 7.94 µM;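 active means inhibition above the campaign mean of all tested compounds plus 3 SD, cut at about 14% in these data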;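 further: plate controls were DMSO wells with RBBP9 for no effect and wells lacking RBBP9 protein for full effect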
Target sequence (O75884 whole entry, looked up): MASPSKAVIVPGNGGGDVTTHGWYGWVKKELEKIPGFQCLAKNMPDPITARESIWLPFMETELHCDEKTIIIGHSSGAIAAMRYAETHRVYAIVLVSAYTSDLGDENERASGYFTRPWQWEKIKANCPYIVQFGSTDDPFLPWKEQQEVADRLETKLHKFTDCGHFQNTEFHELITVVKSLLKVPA
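Material: RBBP9 protein. Amount: RBBP9 at 2.5 µM in dispensed solution, before mixing. Schedule: 30 min then 45 min, 25 °C. Medium: Tris buffer pH 8.0, NaCl, Pluronic. Measured by: fluorescence polarization. Measure: percent inhibition from mP, scaled between DMSO and no-protein wells. Replication: one well per compound.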
PAD4 FP inh: blocks human protein arginine deiminase 4 | Q9UM07 | recombinant PAD4, RCA probe fluorescence polarization | inhibition, % at 6.36 µM | 330,000 compounds, 0.41% hits;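 active means percent inhibition above a cutoff equal to the mean of all tested compounds plus 3 SD, cut at about 15% in these data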;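 further: 0% = PAD4 with RCA probe and DMSO and 100% = probe without PAD4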
PRMT1 inh: blocks human protein arginine methyltransferase 1; recombinant PRMT1, activity-based probe fluorescence polarization; AID 652257; 370,000 compounds, 1.3% hits; inhibition, % at 2.79 µM;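 active means inhibition above about 21% made by adding two undisclosed values, limit read from the data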
Target sequence (Q99873 whole entry, looked up): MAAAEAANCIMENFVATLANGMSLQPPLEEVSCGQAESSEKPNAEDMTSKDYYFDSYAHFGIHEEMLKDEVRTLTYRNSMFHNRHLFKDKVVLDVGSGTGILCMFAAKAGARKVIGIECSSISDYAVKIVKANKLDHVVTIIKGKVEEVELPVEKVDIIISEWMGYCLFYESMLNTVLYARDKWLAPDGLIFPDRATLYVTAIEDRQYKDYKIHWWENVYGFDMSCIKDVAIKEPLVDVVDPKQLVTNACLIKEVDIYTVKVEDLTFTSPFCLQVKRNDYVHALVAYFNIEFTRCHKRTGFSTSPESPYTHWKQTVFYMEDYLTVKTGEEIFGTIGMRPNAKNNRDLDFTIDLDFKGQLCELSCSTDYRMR
GSTO1 counter: counter-screen for RBBP9 inhibitors: inhibitors of human GSTO1 | AID 1974 | recombinant GSTO1, activity-based probe fluorescence polarization | 300,000 compounds, 1.1% hits | P78417 | inhibition, % at 5.96 µM;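 active means inhibition above the campaign mean inhibition plus 3 SD, cut at about 35% in these data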;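 further: 0% = GSTO1-1 with DMSO and 100% = wells lacking GSTO1-1 enzyme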
SIAE inh: blocks human sialic acid acetylesterase; Q9HAT2; SIAE FP-Rh probe binding, fluorescence polarization; inhibition, % at 9.66 µM; 370,000 compounds, 0.69% hits; AID 1053197;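 active means inhibition above a cutoff: mean of compounds within the control limits plus 3 SD of those, cut at about 17% in these data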;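 further: 0% = plate median of compound wells and 100% = probe without SIAE protein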
SIAE inh conf: human SIAE inhibition, confirmation; AID 1117263; shares compounds with SIAE inh; 2,300 compounds, 13% hits; inhibition, % at 9.66 µM; SIAE FP-Rh activity-based probe, fluorescence polarization;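 active means mean inhibition of the replicates above the hit cutoff set in the primary screen, cut at about 17% in these data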;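 further: 0% = SIAE with DMSO and probe and 100% = probe without SIAE; inhibitors lower polarization as more probe stays unbound to SIAE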
Starred values were filed as active, the others as inactive; / = not tested or not shown. In the library only some 2.7% were active in any assay of this set; here they are far more common.

SMILES	RBBP9 inh	PAD4 FP inh	PRMT1 inh	GSTO1 counter	SIAE inh	SIAE inh conf
CC(C)(C)NCCC(O)c1cc(C(F)(F)F)nc2c(C(F)(F)F)cccc12 (stereo not drawn)	/	/	-2	/	78*	-5
O=C(Nc1ccc(Cl)cc1)N1CCN(c2ccccc2)CC1	-8	4	0	4	5	/
NC(=O)[C@@H]1CCCN1C(=O)[C@@H](Cc1ccccc1)NC(=O)[C@H]1O[C@@H](n2ccc(=O)[nH]c2=O)[C@H](O)[C@@H]1O	/	/	0	/	49*	41*
CCn1c(SCC(=O)Nc2ccccc2)nc2ccccc2c1=O	/	1	0	1	17*	4
OCc1c[nH]c2ccccc12	/	-1	2	5	4	/
O=C(Nc1nc2c(Br)cccc2s1)c1ccc2c(c1)OCCO2	/	/	1	/	22*	-60
CCOC(=O)c1c2c(c(=S)n(-c3ccccc3)c1N)CCC2	-9	-6	-1	7	7	/
O=C(N[C@H](Cc1ccccc1)C(=O)N1CCN(CC(=O)N2CCCC2)CC1)[C@H]1O[C@@H](n2ccc(=O)[nH]c2=O)[C@H](O)[C@@H]1O	/	/	1	/	47*	43*
CCNC(=S)Nc1cc(C(=O)N2CCCC2)ccc1N1CCCC1	-4	-1	-2	0	23*	1
CC(=O)Nc1cc(-c2ccc(N3CCN(C)CC3)cc2)cn2c(-c3ccc(F)c(Cl)c3)cnc12	/	/	-2	/	18*	15
COC(=O)c1ccc(N2C(=O)CC(N3CCOCC3)C2=O)cc1 (stereo not drawn)	-5	-2	3	1	-9	/
NC(=O)Nc1ccc(C(=O)OCC(=O)Nc2cccc(S(=O)(=O)NC3=NCCC3)c2)cc1	/	-2	0	/	-9	/
CCOc1cc(N2CCOCC2)c(OCC)cc1NC(=O)CN1C(=O)NC(C)(c2ccc(OC)cc2)C1=O (stereo not drawn)	/	/	-1	/	18*	3
O=C1C=C(O)c2c(O)cc(O)c(O)c2C1=O	/	-13	47*	73*	51*	10
CC1(C)CC(=O)c2cc(N=C/C(C(=O)c3ccccc3)=C(\O)c3ccccc3)c(=O)oc2C1	-2	2	-1	-2	17*	1
COc1ccc(NC(=O)NNC(=O)COc2ccc3ccccc3c2)cc1	/	-6	-1	-6	18*	-4
CN(C1CCCC1)C1CCN(C(=O)CNC(=O)/C=C/c2ccccc2)CC1	-6	1	-4	0	3	/
Cc1ccc2ccc(C)[n+](CCCS(=O)(=O)[O-])c2c1	-3	-10	-2	-9	6	/
CCOc1ccccc1NS(=O)(=O)N(C)C	-7	-2	5	2	2	/
C=CC(=O)NN(C)c1ncc(C(F)(F)F)cc1Cl	5	1	-2	6	1	/
O=C(Nc1nncs1)c1c(F)c(F)c(F)c(F)c1F	-6	1	3	1	20*	1
Cc1ccc(/C=C/C(=O)Nc2ccncc2)o1	-6	0	8	1	3	/
CCCc1nnc(SCc2ccc(OC)cc2)n1N	2	-3	0	-1	18*	1
COc1ccc(N(C)C(=O)c2ccc3snnc3c2)cc1	-6	-1	3	-2	-1	/
Cc1cc2cc(NC(=O)c3ccco3)ccc2[nH]1	4	0	11	-2	7	/
SMILES	RBBP9 inh	PAD4 FP inh	PRMT1 inh	GSTO1 counter	SIAE inh	SIAE inh conf
COc1ccc(-c2ccc(/C=C(\NC(=O)c3ccccc3)C(=O)N3CCOCC3)o2)cc1	-6	-8	3	7	17*	-1
O=C(NCCCN1CCOCC1)c1sc2cc(Cl)ccc2c1Cl	-8	0	-3	-7	21*	2
O=C(Nc1cnc2sccn2c1=O)c1ccc(Cl)cc1Cl	-1	-3	-1	-4	1	/
Cc1ccc(CN2CCN(C(=O)C3CCCO3)CC2)cc1 (stereo not drawn)	11	1	-2	-1	9	/
CC1(C)CC(=O)C(C(C2=C(O)CC(C)(C)CC2=O)c2ccc(O)c([N+](=O)[O-])c2)=C(O)C1	2	-7	11	-1	5	/
CCOc1ccc(N(C(=O)CNS(=O)(=O)c2ccccc2)C(CC)C(=O)NCc2ccco2)cc1 (stereo not drawn)	-9	-10	4	-4	0	/
COc1ccc(C(=O)CCNc2ccc3c(c2)OCCO3)cc1	-9	1	4	6	18*	4
CC1(OC(=O)C2CCCC2)C(=O)C=C2C=C(c3ccsc3)N(Cc3ccc4c(c3)OCO4)C=C2C1=O (stereo not drawn)	/	-10	4	12	3	/
COc1ccc2nc3cc(Cl)ccc3c(Nc3cc(C(C)C)c(O)cc3C)c2c1	-5	2	5	-1	29*	14
O=C(NCCCN1CCOCC1)c1cc(-c2cccs2)on1	2	0	-1	4	21*	6
COc1ccc(/C(C)=N/N=C2/NC(=O)CC(C(=O)O)S2)cc1 (stereo not drawn)	-1	-4	-2	1	22*	0
CCCCn1c(CCC(=O)O)nc2cc(S(=O)(=O)N(CC)CC)ccc21	-11	-64	4	-94	-48	/
CCOC(=O)c1c(C)[nH]c(C)c1S(=O)(=O)N1CCN(c2ccc(F)cc2)CC1	/	1	-1	3	19*	3
O=C(CCNC(=O)c1ccc(Cl)cc1)NN1C(=O)NC2(CCCCC2)C1=O	/	-1	-2	/	-1	/
CCOC(=O)C(=O)NCc1ccc(/C=C2/N=C(C)C(C(=O)OCC)=C2O)o1	-5	-4	18	17	3	/
Oc1c(Br)cc(Br)cc1/C=N/Nc1ccc(Cl)nn1	/	-1	-3	1	7	/
CC(=O)Oc1ccc2c(=O)c(Oc3ccccc3)coc2c1OC(C)=O	0	1	2	21	20*	3
C[C@@H](c1ccccc1)N1C[C@@H](COCc2ccccc2)Oc2cc(N3CC[C@@H](N(C)C)C3)ccc2S1(=O)=O	/	/	-3	/	18*	9
COc1ccc(-n2cc3c(-c4cccc(Br)c4)nnc(C)c3n2)cc1	-12	3	-3	-11	-26	/
CCOc1ccc(N2C(=O)CNC2=S)cc1	0	-2	-2	-5	3	/
C[C@@H]1CN(c2ccc(N3CCN(C(=O)OC(C)(C)C)C[C@H]3C)cc2C#N)C[C@H](C)O1	/	/	3	/	2	/
Cc1ccc(-n2c3c(cc(C(=O)NCCCN4CCOCC4)c2=O)C(=O)CC(C)(C)C3)cc1	/	1	-2	10	19*	-1
CCN(CC)c1ccc(/C=N/NC(=O)c2cccc(S(=O)(=O)N3CCOCC3)c2)c(O)c1	-13	2	1	-1	20*	11
Nc1[nH]c(C(=O)c2ccccc2)c(-c2ccc(Br)cc2)c1C(=O)NCCc1c[nH]c2ccccc12	/	/	-4	/	16	/
CN(C)c1ccc(NC(=O)CSc2nc(N)c(C(=O)Nc3ccc(N(C)C)cc3)s2)cc1	11	2	8	20	20*	9
Nc1ccc(NC(=S)Nc2ccccc2)cc1	-6	/	1	/	17*	3
COC(=O)CSc1nc2ccc(N)cc2s1	5	0	1	12	18*	6
